From ChEMBL document CHEMBL3352137, “Modification on ursodeoxycholic acid (UDCA) scaffold. discovery of bile acid derivatives as selective agonists of cell-surface G-protein coupled bile acid receptor 1 (GP-BAR1)” (J Med Chem, 2014)
Activity calls are given as the source filed them. No cut-off for these calls is given here.

Experiments:
[1] = biological target: T1, Bile acid receptor (Homo sapiens) (UniProt Q96RI1); experiment: Agonist activity at FXR (unknown origin) expressed in human HepG2 cells assessed as stimulation of FXR response element IR1-mediated receptor transactivation at 50 uM in presence of CDCA by luciferase reporter gene assay; assay type: cell-based
T1 sequence (whole entry): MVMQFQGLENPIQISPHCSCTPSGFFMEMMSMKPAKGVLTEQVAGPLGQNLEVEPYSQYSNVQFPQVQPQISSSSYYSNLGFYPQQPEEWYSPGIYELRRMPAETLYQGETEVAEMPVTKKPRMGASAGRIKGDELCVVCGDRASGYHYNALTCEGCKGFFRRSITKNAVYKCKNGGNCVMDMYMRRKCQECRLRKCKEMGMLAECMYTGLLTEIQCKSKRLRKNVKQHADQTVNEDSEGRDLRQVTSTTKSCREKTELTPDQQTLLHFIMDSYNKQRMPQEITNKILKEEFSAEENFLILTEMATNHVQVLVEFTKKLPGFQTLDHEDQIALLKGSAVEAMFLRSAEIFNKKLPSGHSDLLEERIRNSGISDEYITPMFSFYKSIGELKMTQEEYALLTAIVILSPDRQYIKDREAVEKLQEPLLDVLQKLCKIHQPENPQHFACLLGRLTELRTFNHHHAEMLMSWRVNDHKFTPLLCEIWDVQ
Method in brief: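 HepG2 cells were cotransfected with pSG5-FXR, pSG5-RXR, the IR1-containing p(hsp27)-TK-LUC reporter and a Renilla vector (pGL4.70). 24 h after transfection they were stimulated for 18 h with 10 μM CDCA plus 50 μM compound. Lysates were read for luciferase. Data are the RLU/RRU ratio, mean ± standard error, compared with CDCA and untreated cells.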

HEK-293T = experiment: Toxicity against HEK293T cells at 50 uM; assay type: cell-based; conditions: human
[2] = biological target: T2, G-protein coupled bile acid receptor 1 (Homo sapiens) (UniProt Q8TDU6); experiment: (§1) Agonist activity at human GPBAR1 expressed in HEK293T cells assessed as stimulation of cAMP response element-mediated receptor transactivation by luciferase reporter gene assay; assay type: functional, cell-based; conditions: HEK-293T
T2 sequence (whole entry): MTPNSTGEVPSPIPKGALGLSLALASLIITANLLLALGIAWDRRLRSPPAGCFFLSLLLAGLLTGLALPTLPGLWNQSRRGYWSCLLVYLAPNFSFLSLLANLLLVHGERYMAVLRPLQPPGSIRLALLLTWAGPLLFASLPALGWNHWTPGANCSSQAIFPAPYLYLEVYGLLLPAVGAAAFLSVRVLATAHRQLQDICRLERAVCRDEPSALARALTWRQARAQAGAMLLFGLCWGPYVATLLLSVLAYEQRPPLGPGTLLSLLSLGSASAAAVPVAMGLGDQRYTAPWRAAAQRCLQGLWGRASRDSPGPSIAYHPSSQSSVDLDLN
Method in brief: (§2)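 HEK-293T cells were cotransfected with a CRE-driven luc2P reporter (pGL4.29), pCMVSPORT6-human GP-BAR1 and a Renilla vector. 24 h after transfection they were stimulated for 18 h (10 μM single point; 0.1, 1 and 10 μM for EC50). Lysates were read for luciferase as a measure of intracellular cAMP rise, with TLCA 10 μM as reference. Data are mean ± standard error of at least three determinations in duplicate.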

[3] = biological target: T3, G-protein coupled bile acid receptor 1 (Homo sapiens, UniProt Q8TDU6); experiment: as §1; assay type: functional, cell-based, HEK-293T; method in brief: as §2
T3 sequence (Q8TDU6 whole entry): T2 sequence (whole entry)

Mus musculus [4] = experiment: Induction of FXR-mediated OST mRNA expression in CD1 mouse liver at 64 mg/kg, po measured 3 to 24 hrs post dose by real-time PCR method; assay type: functional, organism-based; set-up: dose 64 mg/kg
Method in brief: (§3)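 Male CD1 mice (n = 3, 4) received a single oral dose of 64 mg/kg. Liver and ileum were collected at 6 or 24 h (3, 6 and 24 h also stated). Target mRNA was measured by SYBR real-time PCR (0.2 μM primers, 10 ng template, 40 cycles of 95 °C 20 s / 60 °C 30 s), with all reactions in triplicate. Comparison was versus control mice.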

Mus musculus [5] = experiment: Induction of FXR-mediated BSEP mRNA expression in CD1 mouse liver at 64 mg/kg, po measured 3 to 24 hrs post dose by real-time PCR method; assay type: functional, organism-based; set-up: dose 64 mg/kg; method in brief: as §3
Mus musculus [6] = experiment: Induction of GPBAR1-mediated pro-glucagon-1 mRNA expression in CD1 mouse intestine at 64 mg/kg, po measured 6 hrs post dose by real-time PCR method; assay type: functional; method in brief: as §3
Mus musculus [7] = experiment: Increase in plasma bile acid level in CD1 mouse model of ANIT-induced cholestasis at 16 mg/kg, po
Mus musculus [8] = experiment: Increase in plasma tauro-cholic acid level in CD1 mouse model of ANIT-induced cholestasis at 16 mg/kg, po
Mus musculus [9] = experiment: Increase in plasma tauro-muricholic acid level in CD1 mouse model of ANIT-induced cholestasis at 16 mg/kg, po
Mus musculus [10] = experiment: Induction of FXR-mediated BSEP mRNA expression in CD1 mouse liver at 64 mg/kg, po measured 24 hrs post dose by real-time PCR method; assay type: functional, organism-based; set-up: dose 64 mg/kg; method in brief: as §3
Mus musculus [11] = experiment: Induction of FXR-mediated OST mRNA expression in CD1 mouse liver at 64 mg/kg, po measured 24 hrs post dose by real-time PCR method; assay type: functional, organism-based; set-up: dose 64 mg/kg; method in brief: as §3
Mus musculus [12] = experiment: Effect on body weight loss in CD1 mouse model of ANIT-induced cholestasis at 64 mg/kg, po; assay type: functional, organism-based; set-up: dose 64 mg/kg
Mus musculus [13] = experiment: Effect on plasma bile acid level in CD1 mouse model of ANIT-induced cholestasis at 64 mg/kg, po; assay type: functional, organism-based; set-up: dose 64 mg/kg

Question: For `C[C@H](CCCCC(=O)O)[C@H]1CC[C@H]2[C@@H]3[C@H](O)C[C@@H]4C[C@H](O)CC[C@]4(C)[C@H]3CC[C@]12C`, which Activity [1] is on record?
Answer: Active

Question: And the Activity (HEK-293T)?
Answer: Toxic

Question: Which results are given for `C[C@H](CCCCC(=O)O)[C@H]1CC[C@H]2[C@@H]3[C@@H](O)C[C@@H]4C[C@H](O)CC[C@]4(C)[C@H]3CC[C@]12C`?
Answer: Activity [2]: Dose-dependent effect; EC50 [3]: 17.2 µM; Activity (Mus musculus [4]): inactive; Activity (Mus musculus [5]): inactive; fold change (FC) (Mus musculus [6]): 2; Activity (Mus musculus [7]): Active; Activity (Mus musculus [8]): Active; Activity (Mus musculus [9]): Active

Question: Which results are given for `C[C@H](CCO)[C@H]1CC[C@H]2[C@@H]3[C@@H](O)C[C@@H]4C[C@H](O)CC[C@]4(C)[C@H]3CC[C@]12C`?
Answer: Activity [2]: Dose-dependent effect; EC50 [3]: 24.4 µM

Question: What does the source list for `C[C@H](CCC(=O)O)[C@H]1CC[C@H]2[C@@H]3[C@@H](O)C[C@@H]4C[C@H](O)CC[C@]4(C)[C@H]3CC[C@]12C`?
Answer: Activity (Mus musculus [10]): Active; Activity (Mus musculus [11]): Active; Activity (Mus musculus [12]): inactive; Activity (Mus musculus [13]): inactive
